In ChEMBL document CHEMBL1806370, “Development of novel naphthalimide derivatives and their evaluation as potential melanoma therapeutics” (Eur J Med Chem, 2011):

Assays:
[1] = system: UACC-903; assay: Cytotoxicity against human UACC-903 cells assessed as decrease in cell viability after 24 hrs by MTS assay; assay type: functional, cell-based
How it was run: (§1)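 Cells in DMEM with 10% FBS at 37 °C and 5% CO2 were plated at 5×10^3 per well and grown 24 h. They were then exposed 24 or 72 h to 0.5, 1, 5, 10, 25 and 50 µM, with final DMSO 0.5% and DMSO controls. MTS/PMS was added for 4 h at 37 °C. A492 was read with the medium blank subtracted and expressed as % of control. IC50 was taken from three independent experiments (mean ± S.E.).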

[2] = system: A375-S2; assay: Cytotoxicity against human A375-S2 cells assessed as decrease in cell viability after 24 hrs by MTS assay; assay type: functional, cell-based; how it was run: as §1
[3] = system: 1205Lu; assay: Cytotoxicity against human 1205 Lu cells assessed as decrease in cell viability after 24 hrs by MTS assay; assay type: functional, cell-based; how it was run: as §1
[4] = system: UACC-903; assay: Cytotoxicity against human UACC-903 cells assessed as decrease in cell viability after 72 hrs by MTS assay; assay type: functional, cell-based; how it was run: as §1
[5] = system: A375-S2; assay: Cytotoxicity against human A375-S2 cells assessed as decrease in cell viability after 72 hrs by MTS assay; assay type: functional, cell-based; how it was run: as §1
[6] = system: 1205Lu; assay: Cytotoxicity against human 1205 Lu cells assessed as decrease in cell viability after 72 hrs by MTS assay; assay type: functional, cell-based; how it was run: as §1
[7] = system: UACC-903; assay: Cytotoxicity against human UACC-903 cells after 24 hrs by MTS assay; assay type: functional, cell-based; details: UACC-903, 24 h; how it was run: as §1
[8] = Cytotoxicity against human A375-S2 cells after 24 hrs by MTS assay; assay type: functional, cell-based; details: A375-S2, 24 h; how it was run: as §1
[9] = Cytotoxicity against human SK-MEL-37 cells after 24 hrs by MTS assay; assay type: functional, cell-based; how it was run: as §1
[10] = Cytotoxicity against human 1205 Lu cells after 24 hrs by MTS assay; assay type: functional, cell-based; how it was run: as §1
[11] = system: UACC-903; assay: Cytotoxicity against human UACC-903 cells after 72 hrs by MTS assay; assay type: functional, cell-based; details: UACC-903, 72 h; how it was run: as §1
[12] = Cytotoxicity against human A375-S2 cells after 72 hrs by MTS assay; assay type: functional, cell-based; details: A375-S2, 72 h; how it was run: as §1
[13] = Cytotoxicity against human SK-MEL-37 cells after 72 hrs by MTS assay; assay type: functional, cell-based; how it was run: as §1
[14] = Cytotoxicity against human 1205 Lu cells after 72 hrs by MTS assay; assay type: functional, cell-based; how it was run: as §1
[15] = system: UACC-903; assay: Induction of apoptosis in human UACC-903 cells assessed as early apoptotic cells at 1 uM after 24 hrs using annexin-V-PE/7-AAD double staining by flow cytometry; assay type: functional
How it was run: (§2)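 UACC 903 cells were exposed 24 h at 37 °C to 1, 5 or 25 µM, with DMSO as control. Cells were harvested, washed twice in cold PBS and resuspended at 1×10^6 cells/mL in binding buffer. They were stained with 7-AAD plus PE Annexin V for 20 min at room temperature in the dark and run by flow cytometry within 1 h. Gating: double-negative live, 7-AAD+ dead, Annexin V+/7-AAD− early apoptotic. Three separate experiments.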

[16] = system: UACC-903; assay: Induction of apoptosis in human UACC-903 cells assessed as late apoptotic cells at 1 uM after 24 hrs using annexin-V-PE/7-AAD double staining by flow cytometry; assay type: functional; how it was run: as §2
[17] = system: UACC-903; assay: Induction of apoptosis in human UACC-903 cells assessed as non-viable cells at 1 uM after 24 hrs using annexin-V-PE/7-AAD double staining by flow cytometry; assay type: functional; how it was run: as §2
[18] = system: UACC-903; assay: Induction of apoptosis in human UACC-903 cells assessed as viable cells at 1 uM after 24 hrs using annexin-V-PE/7-AAD double staining by flow cytometry; assay type: functional; details: UACC-903, 24 h, read-out: Activity; how it was run: as §2
[19] = system: UACC-903; assay: Induction of apoptosis in human UACC-903 cells assessed as early apoptotic cells at 5 uM after 24 hrs using annexin-V-PE/7-AAD double staining by flow cytometry; assay type: functional; how it was run: as §2
[20] = system: UACC-903; assay: Induction of apoptosis in human UACC-903 cells assessed as late apoptotic cells at 5 uM after 24 hrs using annexin-V-PE/7-AAD double staining by flow cytometry; assay type: functional; how it was run: as §2
[21] = system: UACC-903; assay: Induction of apoptosis in human UACC-903 cells assessed as non-viable cells at 5 uM after 24 hrs using annexin-V-PE/7-AAD double staining by flow cytometry; assay type: functional; how it was run: as §2
[22] = system: UACC-903; assay: Induction of apoptosis in human UACC-903 cells assessed as viable cells at 5 uM after 24 hrs using annexin-V-PE/7-AAD double staining by flow cytometry; assay type: functional; details: UACC-903, 24 h, read-out: Activity; how it was run: as §2
[23] = system: UACC-903; assay: Induction of apoptosis in human UACC-903 cells assessed as early apoptotic cells at 25 uM after 24 hrs using annexin-V-PE/7-AAD double staining by flow cytometry; assay type: functional; how it was run: as §2
[24] = system: UACC-903; assay: Induction of apoptosis in human UACC-903 cells assessed as late apoptotic cells at 25 uM after 24 hrs using annexin-V-PE/7-AAD double staining by flow cytometry; assay type: functional; how it was run: as §2
[25] = system: UACC-903; assay: Induction of apoptosis in human UACC-903 cells assessed as non-viable cells at 25 uM after 24 hrs using annexin-V-PE/7-AAD double staining by flow cytometry; assay type: functional; how it was run: as §2
[26] = system: UACC-903; assay: Induction of apoptosis in human UACC-903 cells assessed as viable cells at 25 uM after 24 hrs using annexin-V-PE/7-AAD double staining by flow cytometry; assay type: functional; details: UACC-903, 24 h, read-out: Activity; how it was run: as §2
[27] = system: UACC-903; assay: Induction of apoptosis in human UACC-903 cells assessed as increase in apoptotic cells after 24 hrs using annexin-V-PE/7-AAD double staining by flow cytometry; assay type: functional, cell-based; how it was run: as §2
[28] = system: Mus musculus; assay: Systemic toxicity in Swiss Webster mouse assessed as mortality at 15 mg/kg, ip administered every day for 28 days; assay type: organism-based; parameters: dose 15 mg/kg, route intraperitoneal; details: in vivo, 672 h
How it was run: (§3)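 Swiss Webster mice, n = 4 per group, dosed i.p. once daily for 28 days at 5, 7.5, 10 or 15 mg/kg body weight. Body weight recorded twice per week; deaths noted over the dosing period.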

[29] = system: Mus musculus; assay: Systemic toxicity in Swiss Webster mouse assessed as weight loss at 10 mg/kg, ip administered every day for 28 days; assay type: organism-based; parameters: dose 10 mg/kg, route intraperitoneal; details: in vivo, 672 h; how it was run: as §3
[30] = system: Mus musculus; assay: Systemic toxicity in Swiss Webster mouse assessed as mortality at 10 mg/kg, ip administered every day for 28 days; assay type: organism-based; parameters: dose 10 mg/kg, route intraperitoneal; details: in vivo, 672 h; how it was run: as §3
[31] = system: Mus musculus; assay: Systemic toxicity in athymic Harlan Sprague-Dawley nude mouse xenografted with human UACC-903 cells assessed as mortality at 10 mg/kg, ip administered daily for 28 days; assay type: organism-based; parameters: dose 10 mg/kg, route intraperitoneal; details: in vivo, 672 h
[32] = system: UACC-903; assay: Antitumor activity against human UACC-903 cells xenografted in athymic Harlan Sprague-Dawley nude mouse assessed as reduction in tumor growth at 9.5 to 10.6 mg/kg, ip administered thrice per week for 24 days measured after 21 days; assay type: functional; details: dose mg/kg 9.5-10.6; route intraperitoneal
How it was run: (§4)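 Female athymic nude mice, 4–6 weeks old, received 5×10^6 UACC 903 cells s.c. in DMEM/10% FBS above both rib cages. After six days they were randomized at 5 mice/group, 2 tumors/mouse. Dosing was i.p. Mon/Wed/Fri, with one arm dosed daily; controls got DMSO vehicle. Tumor dimensions (calipers, mm³) and body weight were recorded three times weekly.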

[33] = system: Mus musculus; assay: Systemic toxicity in athymic Harlan Sprague-Dawley nude mouse xenografted with human UACC-903 cells assessed as reduction in body weight at 9.5 to 10.6 mg/kg, ip administered thrice a week for 24 days; assay type: organism-based; parameters: dose 9.5-10.6 mg/kg, route intraperitoneal; details: in vivo, 576 h; how it was run: as §4
[34] = system: SK-MEL-37 (Homo sapiens); assay: Cytotoxicity against human SK-MEL-37 cells assessed as decrease in cell viability after 24 hrs by MTS assay
[35] = system: SK-MEL-37 (Homo sapiens); assay: Cytotoxicity against human SK-MEL-37 cells assessed as decrease in cell viability after 72 hrs by MTS assay
[36] = system: Mus musculus; assay: Systemic toxicity in Swiss Webster mouse assessed as reduction in body weight at 10 mg/kg, ip administered daily for 28 days; parameters: scale not given: the % may be the effect or the level left; details: in vivo, 672 h
[37] = system: UACC-903; assay: Antitumor activity against human UACC-903 cells xenografted in athymic Harlan Sprague-Dawley nude mouse assessed as reduction in tumor growth at 8.5 to 10 mg/kg, ip administered daily for 24 days measured after 21 days; assay type: functional; details: dose mg/kg 8.5-10; route intraperitoneal; how it was run: as §4
[38] = system: UACC-903; assay: Antitumor activity against human UACC-903 cells xenografted in athymic Harlan Sprague-Dawley nude mouse assessed as reduction in tumor growth at 8.5 to 10 mg/kg, ip administered thrice per week for 24 days measured after 21 days; assay type: functional; details: dose mg/kg 8.5-10; route intraperitoneal; how it was run: as §4
[39] = system: Mus musculus; assay: Systemic toxicity in athymic Harlan Sprague-Dawley nude mouse xenografted with human UACC-903 cells assessed as reduction in body weight at 8.5 to 10 mg/kg, ip administered thrice a week for 24 days; assay type: organism-based; parameters: dose 8.5-10 mg/kg, route intraperitoneal; details: in vivo, 576 h; how it was run: as §4

Row | Structure (SMILES) | Activity [1] | Activity [2] | Activity [3] | Activity [4] | Activity [5] | Activity [6] | IC50 [7] [µM] | IC50 [8] [µM] | IC50 [9] [µM] | IC50 [10] [µM] | IC50 [11] [µM] | IC50 [12] [µM] | IC50 [13] [µM] | IC50 [14] [µM] | Activity [15] [%] | Activity [16] [%] | Activity [17] [%] | viability at 1 µM [18] [%] | Activity [19] [%] | Activity [20] [%] | also measured
1 | N=C(N)SCCN1C(=O)c2cccc3cc([N+](=O)[O-])cc(c23)C1=O | Dose-dependent effect | Dose-dependent effect | Dose-dependent effect | Dose-dependent effect | Dose-dependent effect | Dose-dependent effect | 14.7 | 18.4 | 23.4 | 39.5 | 6.95 | 9.48 | 15 | 16.4 | 20.1 | 2.41 | 0.56 | 76.9 | 25.1 | 3.99 | Activity [21]: 0.43%; viability at 5 µM [22]: 70.4%; Activity [23]: 40.2%; Activity [24]: 12.3%; Activity [25]: 0.32%; viability at 25 µM [26]: 47.2%; Activity [27]: Dose-dependent effect; Activity [28]: Toxic; Activity [29]: Non-toxic; Activity [30]: Non-toxic; Activity [31]: Non-toxic; growth inhibition (GI) [32]: 20%; Activity [33]: Non-toxic; Activity [34]: Dose-dependent effect; Activity [35]: Dose-dependent effect; Activity [36]: 10%
2 | N=C(N)SCCN1C(=O)c2cccc3cccc(c23)C1=O | Dose-dependent effect | Dose-dependent effect | Dose-dependent effect | Dose-dependent effect | Dose-dependent effect | Dose-dependent effect | 9.87 | 6.7 | 3.7 | 22.4 | 6.85 | 3.78 | 2.15 | 18.7 | 9.11 | 1.04 | 0.71 | 89.1 | 17.5 | 2.41 | Activity [21]: 0.42%; viability at 5 µM [22]: 79.7%; Activity [23]: 47.6%; Activity [24]: 9.64%; Activity [25]: 0.43%; viability at 25 µM [26]: 42.4%; Activity [27]: Dose-dependent effect; Activity [28]: Toxic; Activity [29]: Non-toxic; Activity [30]: Non-toxic; growth inhibition (GI) [32]: 20%; Activity [33]: Non-toxic; Activity [34]: Dose-dependent effect; Activity [35]: Dose-dependent effect
3 | O=C1c2cccc3cccc(c23)C(=O)N1CCN=C=S | Dose-dependent effect | Dose-dependent effect | Dose-dependent effect | Dose-dependent effect | Dose-dependent effect | Dose-dependent effect | 11.3 | 7.93 | 5.93 | 9.41 | 8.04 | 5.05 | 2.2 | 6.04 | 12.4 | 4.96 | 6.41 | 76.3 | 19.4 | 7.96 | Activity [21]: 3.41%; viability at 5 µM [22]: 69.3%; Activity [23]: 22.1%; Activity [24]: 7.98%; Activity [25]: 5.59%; viability at 25 µM [26]: 64.3%; Activity [27]: Dose-dependent effect; Activity [28]: Toxic; Activity [29]: Non-toxic; Activity [30]: Non-toxic; growth inhibition (GI) [37]: 50%; growth inhibition (GI) [38]: 30%; Activity [39]: Non-toxic; Activity [34]: Dose-dependent effect; Activity [35]: Dose-dependent effect
